Only some compounds are listed: those with a hit (about 2.6% of all), similar ones and a draw of the others.
LMPTP inh: LMPTP phosphatase inhibitors, primary screen, biochemical, fluorescence intensity, uHTS; Low molecular weight phosphotyrosine protein phosphatase (Homo sapiens), P24666; recombinant LMPTP-A, OMFP fluorogenic substrate; inhibition, % at 20 µM; 360,000 tested, 0.22% active;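 active = compounds that cut the enzyme signal by at least half of the control window in the single-dose screen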
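Buffer or medium: Bis-Tris pH 6.0, DTT, detergent; Assay system: LMPTP-A enzyme; Quantity: 0.625 nM enzyme; Detection: endpoint fluorescence intensity; Times: 50 min dark incubation at room temperature; Controls: substrate-only low control, DMSO enzyme-plus-substrate high control; Doses: single 20 µM dose; Read-out: percent inhibition versus substrate-only and uninhibited controls; Reagent: 400 µM OMFP.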
rCAG binder: binders of r(CAG) RNA repeats, primary screen, biochemical, fluorescence; r(CAG) RNA repeat, TO-PRO-1 dye displacement fluorescence; inhibition, % at 3 µM; 370,000 tested, 1.3% active;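 active = inhibition above the plate cutoff, the mean of all test compounds on that plate plus 3 SD, cut at about 35% in these data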;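 note: higher means more dye released from RNA so lower well fluorescence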
NadD inh: inhibitors of S. aureus NadD, primary screen, biochemical, colorimetric, uHTS; inhibition, % at 20 µM; Nicotinate-nucleotide adenylyltransferase NadD (Staphylococcus aureus N315); purified NadD enzyme, colorimetric absorbance read-out; 360,000 tested, 0.78% active; in the data active = inhibition above about 26%
STEP block: STEP phosphatase inhibitors, primary screen, biochemical, fluorescence intensity, uHTS; 360,000 tested, 0.25% active; recombinant STEP, OMFP fluorogenic substrate; inhibition, % at 20 µM;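 active = inhibition at 20 µM, scaled per plate between control wells, above about 37%, limit read from the data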
Target sequence (P54829 whole entry, looked up): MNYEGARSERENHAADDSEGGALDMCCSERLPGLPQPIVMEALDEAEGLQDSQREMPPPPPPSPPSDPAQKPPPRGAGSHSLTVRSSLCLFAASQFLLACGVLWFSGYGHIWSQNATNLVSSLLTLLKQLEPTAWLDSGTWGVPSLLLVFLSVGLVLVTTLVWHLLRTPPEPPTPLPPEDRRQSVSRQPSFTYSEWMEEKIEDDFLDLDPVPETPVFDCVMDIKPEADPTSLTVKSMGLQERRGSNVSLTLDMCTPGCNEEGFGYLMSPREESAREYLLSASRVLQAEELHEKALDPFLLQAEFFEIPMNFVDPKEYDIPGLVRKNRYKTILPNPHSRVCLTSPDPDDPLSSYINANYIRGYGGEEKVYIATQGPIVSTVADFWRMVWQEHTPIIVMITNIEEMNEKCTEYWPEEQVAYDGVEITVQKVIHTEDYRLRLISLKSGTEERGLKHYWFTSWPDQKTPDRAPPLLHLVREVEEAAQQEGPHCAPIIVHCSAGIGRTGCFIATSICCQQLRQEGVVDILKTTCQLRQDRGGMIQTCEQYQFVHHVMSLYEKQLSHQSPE
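material = STEP tyrosine phosphatase | reagent = fluorogenic phosphatase substrate OMFP at 25 µM final | doses = single compound dose of 20 µM, 1% DMSO final | schedule = 20 min reaction, room temperature, in the dark | measured by = fluorescence, 480/540 nm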
Scp1 inh: Scp-1 phosphatase inhibitors, primary screen, biochemical, colorimetric, uHTS; Carboxy-terminal domain RNA polymerase II polypeptide A small phosphatase 1 (Homo …; Recombinant Scp1, phosphopeptide, malachite green phosphate absorbance; inhibition, % at 20 µM; 340,000 tested, 0.88% active;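 active = inhibition above about 50% at 20 µM, limit read from the data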
Target sequence (Q9GZU7 76-261 limits assumed): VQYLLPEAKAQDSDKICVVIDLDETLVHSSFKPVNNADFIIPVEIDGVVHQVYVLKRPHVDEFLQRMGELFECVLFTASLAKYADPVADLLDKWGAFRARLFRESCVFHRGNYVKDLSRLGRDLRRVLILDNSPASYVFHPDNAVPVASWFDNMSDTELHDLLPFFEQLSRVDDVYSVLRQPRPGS
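Test system: SCP-1 phosphatase catalytic domain, residues 76-261 | Compound dosing: One concentration, 20 µM, with 1.0% DMSO | Schedule: 45 min room-temperature reaction, 5 min colour, 30 min stabiliser | Detection: Absorbance at 630 nm | Read-out basis: % inhibition of SCP-1 phosphate liberation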
rCAG bind conf: small molecules binding CAG repeat RNA – biochemical, fluorescence, confirmation. shares compounds with rCAG binder. r(CAG) RNA repeat, TO-PRO-1 dye displacement fluorescence. inhibition, % at 3 µM. 4,300 tested, 70% active;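 active = inhibition above a per-plate cutoff, the mean inhibition of sample wells plus 3 SD, cut at about 35% in these data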;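 note: loss of TO-PRO-1 fluorescence as compound displaces dye from 1x1 AA loop RNA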
dCAG dye counter: displacement of TO-PRO-1 from CAG DNA duplex, counter-screen for rCAG RNA repeat binder project, biochemical, fluorescence, TO-PRO-1 dye, d(CAG) DNA oligo; 4,300 tested, 94% active; shares compounds with rCAG binder; inhibition, % at 3 µM; d(CAG) DNA oligo TO-PRO-1 dye displacement;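 active = inhibition above its plate's cutoff, the mean test-well inhibition plus 3 SD, cut at about 4.8% in these data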;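 note: hits displace the dye from DNA and so lower well fluorescence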
Each line names hits and unclear results; the compound was inactive in the other large screens (follow-up assays come after a bar, where shown).

COc1cccc(CNS(=O)(=O)c2cc3c(cc2Br)CC(C)N3C(C)=O)c1 (centres undefined)	none (no result: LMPTP inh, NadD inh, STEP block, Scp1 inh)
Fc1ccccc1-c1n[nH]c(=S)n1N=Cc1cccc(OCc2ccccc2)c1	rCAG binder 73 (no result: LMPTP inh, NadD inh, STEP block, Scp1 inh) | rCAG bind conf 64 | dCAG dye counter 24
O=C(CSCc1ccccc1)Nc1cccc(C(=O)Nc2ccccc2C(=O)O)c1	rCAG binder 71.7 | rCAG bind conf 55.1 | dCAG dye counter 17.6
CCOC(=O)/C(C#N)=C\c1ccc(O)c(OC)c1	none
COC(=O)C1CN(CC(C)C)CCS(=O)(=O)N1Cc1cccc(Cl)c1 (centres undefined)	none (no result: LMPTP inh, NadD inh, STEP block, Scp1 inh)
COc1ccc(/C=C2\S/C(=N/S(=O)(=O)c3cccs3)NC2=O)cc1	rCAG binder 73 | rCAG bind conf 50 | dCAG dye counter 16
COc1ccc(-n2c(SCC(=O)Nc3ccc(Cl)cc3)nc(O)c(Cc3ccccc3)c2=O)cc1	rCAG binder 62.5 | rCAG bind conf 53.9 | dCAG dye counter 19.7
Cc1cc(NS(=O)(=O)c2ccc(NC(=O)CCCOc3ccc(Cl)cc3)cc2)no1	rCAG binder 50.4 | rCAG bind conf inactive | dCAG dye counter 10.2
CCOc1cc(/C=N/NC(=O)c2cc3c(ccc4ccccc43)o2)ccc1O	none
COC(=O)C[C@H]1CC[C@H]2[C@H](COc3ccc(NC(=O)c4cccs4)cc3C(=O)N2C)O1	none (no result: LMPTP inh, NadD inh, STEP block, Scp1 inh)
C=CCNC(=O)CN(C(=O)c1ccncn1)c1cccc(Br)c1	none (no result: LMPTP inh, NadD inh, STEP block, Scp1 inh)
O=C(CCCCC(=O)NCc1cccs1)NCc1cccs1	none
COc1ccc2c(c1)c1nc3ccccc3nc1n2CCn1c(=O)oc2ccccc21	none
Nc1[nH]c(C(=O)c2ccccc2)c(-c2ccc3c(c2)OCO3)c1C(=O)NCCc1c[nH]c2ccccc12	none (no result: LMPTP inh, NadD inh, STEP block, Scp1 inh)
Cc1noc(NS(=O)(=O)c2ccc(NC(=O)c3cccc(S(=O)(=O)Nc4ccccc4F)c3)cc2)c1C	rCAG binder 35 | rCAG bind conf inactive | dCAG dye counter 7.8
Cc1cc(C)cc(NC(=O)N2CCN(Cc3nc4ccccc4c(=O)[nH]3)CC2)c1	none (no result: LMPTP inh, NadD inh, STEP block, Scp1 inh)
CCc1ccc(NC(=O)C(CC)Sc2nc3ccsc3c(=O)n2CCC(=O)O)cc1 (centres undefined)	rCAG binder 38 | rCAG bind conf inactive | dCAG dye counter 4.4
Cc1ccc(-n2c(SCc3ccc(Cl)c(Cl)c3)nnc2-c2ccc(C(C)(C)C)cc2)cc1	none (no result: LMPTP inh, NadD inh, STEP block, Scp1 inh)
CCn1c(O)c(N=Nc2ccc(Cl)c(C(=O)O)c2)c2ccccc21	none
COc1cccc(NC(=O)C2CCCN2C(=O)NCc2ccccc2)c1 (centres undefined)	none (no result: LMPTP inh, NadD inh, STEP block, Scp1 inh)
CC(C)Cn1c(N)c(C(=O)COC(=O)c2cc(-c3ccccc3)nc3ccccc23)c(=O)n(C)c1=O	none
O=C(O)C1=CC[C@@H](c2ccc(Cl)cc2)N(S(=O)(=O)c2ccc(Cl)cc2)[C@H]1c1ccc(Br)cc1	rCAG binder 85 | rCAG bind conf 88 | dCAG dye counter 58
O=C(Cc1cn2ccsc2n1)NCc1ccccc1	none
CC1(C(=O)NS(=O)(=O)c2cccc(C#N)c2)CCN1C(=O)Cc1ccc(-c2ccccc2)cc1 (centres undefined)	rCAG binder 41 (no result: Scp1 inh) | rCAG bind conf 44 | dCAG dye counter 11
COC(=O)[C@H](CC(C)C)N(Cc1cn(CC2CCCCC2)nn1)S(=O)(=O)c1ccc(F)cc1Br	none (no result: LMPTP inh, NadD inh, STEP block, Scp1 inh)
COc1ccc(C2CC(c3ccccc3)=NN2c2ccc(N)cc2)cc1 (centres undefined)	none
COc1cc(/C=C2/CCC/C(=C\c3cc(O)c(OC)c(Cl)c3)C2=O)cc(Cl)c1O	rCAG binder 38, NadD inh 50 | rCAG bind conf inactive | dCAG dye counter 10
Cc1c(O)nc(SCC(=O)Nc2ccc3c4c(cccc24)CC3)n(-c2ccccc2)c1=O	rCAG binder 39 | rCAG bind conf inactive | dCAG dye counter 9.2
Nc1nc(-c2ccc([N+](=O)[O-])cc2)c(C(=O)Nc2ccc(Cl)cc2)s1	none
CCn1c(C)cc(/C=C2\NC(=O)N(CC(=O)Nc3ccc(F)cc3)C2=O)c1C	none
COC(=O)[C@]12C[C@H](CC(=O)NCc3cccc(C(F)(F)F)c3)C(=O)N(CCC3=CCCCC3)C1=C[C@H](C(C)C)O[C@@H]2C1CC1	none (no result: LMPTP inh, NadD inh, STEP block, Scp1 inh)
CCOc1cc(/C=C(\C#N)C(=O)Nc2cccc(C(=O)O)c2)ccc1OCc1ccccc1Cl	none
O=C(c1cccc(S(=O)(=O)Nc2ccccc2Cl)c1)N1CCN(c2ccccc2O)CC1	rCAG binder 41 | rCAG bind conf inactive | dCAG dye counter 9.3
CCn1c(C)nc2cc(C(=O)NNC(=S)Nc3ccc(Cl)cc3Cl)ccc21	rCAG binder 58 | rCAG bind conf 49 | dCAG dye counter 16
O=[N+]([O-])c1c(NCCCO)cc(SCc2ccco2)c2nonc12	rCAG binder 47.3 | rCAG bind conf inactive | dCAG dye counter inactive
CCc1nc(SCC(=O)Nc2cc(C)ccc2OC)c2c(C)c(C)sc2n1	rCAG binder 34.9 | rCAG bind conf inactive | dCAG dye counter inactive
C/C(=N\OCc1nc2ccccc2c(=O)n1/N=C/c1cc(C)cc([N+](=O)[O-])c1O)c1ccccc1	rCAG binder 56 | rCAG bind conf 64 | dCAG dye counter 25
COc1ccc(NC(=O)N(C)C[C@H]2Oc3ccc(NC(=O)Cc4ccccc4)cc3C(=O)N([C@H](C)CO)C[C@@H]2C)cc1	none
CCC(CC)(CC(=O)Nc1cccc(/C=C/c2nc(C3CCC3)cs2)c1)C(=O)O	rCAG binder 46.2 (no result: LMPTP inh, NadD inh, STEP block, Scp1 inh) | rCAG bind conf 55.3 | dCAG dye counter 17.7
COC(=O)C1=C(COc2ccccc2)NC(=O)NC1c1ccc(Br)cc1 (centres undefined)	none
COc1ccc(CC(=O)Nc2ccc(C(=O)Nc3ccccc3C(=O)O)cc2)cc1OC	rCAG binder 58.6 | rCAG bind conf 42.0 | dCAG dye counter 9.9
O=c1nc2c(O)cccn2c2c1c(=O)[nH]c1ccccc12	LMPTP inh 65, rCAG binder 40, STEP block 57, Scp1 inh 55 | rCAG bind conf inactive | dCAG dye counter inactive
O=C(O)CC/C(=C\c1ccccc1[N+](=O)[O-])c1nc2ccccc2s1	none
COc1cccc([C@@H]2CC=C(C(=O)O)[C@H](c3ccccc3)N2S(=O)(=O)c2ccc(C)cc2)c1	rCAG binder 43.4 | rCAG bind conf 36.9 | dCAG dye counter 8.9
NC(=O)c1sc2nc(-c3ccccc3)ccc2c1N	none
